Screening data deposited in PubChem BioAssay by Johns Hopkins Ion Channel Center.
Hits are enriched below; roughly 3.5% of the tested compounds scored in any of these assays.
RGS4 act: RGS4 potentiators or activators, primary screen, cell-based, HEK293 M3R inducible RGS4, calcium flux | carbachol calcium flux Fluo4; active compounds read low | B-score at 10 µM | actives 0.92% (n = 310,000);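 active = B-score of the integrated calcium signal more than 4 SD below the library mean, with starting fluorescence not abnormally high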;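 note: negative B-score means reduced calcium response which marks RGS4 activation or potentiation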
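Detection: kinetic calcium fluorescence imaging with Fluo4-AM dye, 2 µM / Material: HEK293 cells with stable M3R and inducible RGS4 / Schedule: recording 10 s baseline at 1 Hz, 100 s post-agonist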
RGS4 block: RGS4 inhibitors, primary screen, cell-based, HEK293 M3R inducible RGS4, calcium flux; Regulator of G-protein signaling 4 (Homo sapiens), P49798; Fluo-4 calcium flux; active compounds read high; triggered by carbachol at its EC20; B-score at 10 µM; actives 0.45% (n = 310,000); AID 463165, 2010;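 active = B-score, a plate-corrected calcium signal, over three deviations above library mean, with baseline fluorescence within five deviations of library mean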;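 note: RGS4 expression induced by doxycycline in cells with stable M3 receptor; B-score is computed from the integrated fluorescence ratio over baseline after carbachol; higher B-score means a larger calcium signal and so more RGS4 inhibition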
Target sequence (P49798 whole entry, looked up): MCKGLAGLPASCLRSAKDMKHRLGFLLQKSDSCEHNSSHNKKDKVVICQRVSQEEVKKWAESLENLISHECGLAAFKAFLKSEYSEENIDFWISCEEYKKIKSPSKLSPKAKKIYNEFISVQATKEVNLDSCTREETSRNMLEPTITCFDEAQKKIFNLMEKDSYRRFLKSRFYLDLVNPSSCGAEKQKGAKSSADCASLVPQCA
MrgX1 agonist: agonists of human MrgX1 receptor, primary screen, HEK293 cells, Fluo-4 calcium flux. Mas-related G-protein coupled receptor member X1 (Homo sapiens), Q96LB2. Fluo-4 calcium fluorescence, agonist mode; active compounds read high. B-score at 10 µM. actives 0.44% (n = 310,000). AID 588627, 2011;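 active = calcium response B-score plate-corrected fluorescence ratio at least 3 library SD, with starting fluorescence B-score inside 5 SD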
Target sequence (Q96LB2 whole entry, looked up): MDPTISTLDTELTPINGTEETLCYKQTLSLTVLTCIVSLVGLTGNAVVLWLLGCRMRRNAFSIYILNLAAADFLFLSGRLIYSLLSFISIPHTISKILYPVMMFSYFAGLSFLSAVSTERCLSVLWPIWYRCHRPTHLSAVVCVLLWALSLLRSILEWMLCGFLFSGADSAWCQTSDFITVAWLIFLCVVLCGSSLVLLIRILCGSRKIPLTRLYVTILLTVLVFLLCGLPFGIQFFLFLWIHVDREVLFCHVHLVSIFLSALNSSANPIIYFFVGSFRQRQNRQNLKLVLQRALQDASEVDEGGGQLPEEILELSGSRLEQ
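System: HEK293 cells stably expressing human MrgX1 receptor; Dosing: test compound in the initial addition of three; Schedule: overnight plating, then 30 min 37 °C plus 30 min room-temperature dye loading; Detection: kinetic calcium dye fluorescence, Fluo-4 NW; Controls: per-plate positive and negative controls for Z′ factor.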
MrgX1 PAM: positive allosteric modulators of MrgX1, primary screen, HEK293 cells, Fluo-4 calcium flux; actives 0.63% (n = 310,000); FDSS; active compounds read high; Mas-related G-protein coupled receptor member X1 (Homo sapiens), Q96LB2; B-score at 10 µM;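 active = plate-corrected calcium response at least 3 library SD above typical, normal starting fluorescence, not activating the receptor alone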;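 note: compound read alongside a low EC10 to EC30 dose of BAM8-22 agonist; peak minus trough fluorescence over baseline measured at the second addition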
MrgX1 antag: antagonists of human MrgX1 receptor, primary screen, HEK293 cells, Fluo-4 calcium flux. AID 588676, 2011. actives 1.3% (n = 310,000). BAM8-22 antagonism; active compounds read low. Mas-related G-protein coupled receptor member X1 (Homo sapiens), Q96LB2. B-score at 10 µM;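 active = calcium-response B-score plate-corrected more than 3 library SD below zero, starting fluorescence within 5 deviations, no agonist response on first addition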;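 note: peak minus trough fluorescence over baseline after final BAM8-22 challenge near maximal dose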
RGS4 activ val: reduced carbachol calcium response, RGS4-induced M3R cells, confirmation, RGS4 activator project, cell-based, HEK293 M3R/RGS4 inducible, calcium flux, duplicate. shares compounds with RGS4 act. carbachol calcium flux Fluo4. inhibition, % at 10 µM. actives 89% (n = 1,100). AID 602282, 2012;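 active = inhibition above 3 SD of the buffer control wells, cut at about 41% in these data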;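 note: signal is the integrated peak-minus-minimum Fluo4 fluorescence over baseline ratio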
RGS4 act ctr: RGS4 activator counter-screen hit in non-induced cells; shares compounds with RGS4 act; HEK293 M3R non-induced RGS4, Fluo4 calcium flux; after carbachol challenge at its EC90; inhibition, % at 10 µM; actives 82% (n = 1,100); AID 602283;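 active = inhibition exceeding 3 SD of buffer-only control wells, cut at about 26% in these data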;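 note: percent drop in integrated peak-minus-baseline over baseline Fluo4 ratio after carbachol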
Hits are given with their value; - = inactive; . = no result given.

SMILES	RGS4 act	RGS4 block	MrgX1 agonist	MrgX1 PAM	MrgX1 antag	RGS4 activ val	RGS4 act ctr
COC(=O)Cn1c(=O)n(CCc2ccccc2)c(=O)c2c3c(sc21)CCCC3	-7.79	-	-	-	-	91.5	88.8
c1ccc(-c2nc(N3CCCCCC3)nc(-n3ccnc3)n2)cc1	-8.7	-	-	-	-	92	61
O=C(c1cc([N+](=O)[O-])cc([N+](=O)[O-])c1)N1CCOCC1	-	-	-	-	-	.	.
OCC[C@H]1C[C@H](O)[C@@H](O)[C@@]2(CCCc3ccccc3O2)O1	.	.	-	-	-	.	.
COc1cc(C)ccc1S(=O)(=O)N1CCN(C23CC4CC(CC(C4)C2)C3)CC1	-8.9	-	-	-	-	92	80
NC(N)=N/N=C/c1ccccc1	-	-	-	-	-	.	.
Cc1nn(-c2ccccc2)c(C)c1/C=N/NC(=O)c1cc(-c2cccs2)[nH]n1	-	-	-	-	-	.	.
CCN(CC#CCC(O)(c1ccccc1)c1ccccc1)C(C)C	-8.3	-	-	-	-	79	30
COc1ccc(C(c2nnnn2Cc2cccs2)N2CCN(c3ccccc3F)CC2)cc1 (stereo not given)	-7.6	-	-	-	-	-	-
O=C(OCC(=O)N1CCc2ccccc21)c1c2c(nc3ccccc13)CCCCC2	-9.38	-	-	-	-	83.0	43.8
Cc1ccc(CNC(=O)CSc2nc3c(sc4ccccc43)c(=O)n2CCCN2CCCC2)cc1	-11	-	-	-	-	94	97
CC(=O)Nc1ccc(S(=O)(=O)N(C)CC(=O)OCC(=O)N(C)C2CCS(=O)(=O)C2)cc1 (stereo not given)	-	-	-	-	-	.	.
COc1ccc2nc3sc(C(=O)NCCCN4CCc5ccccc5C4)cc3cc2c1	-8.2	-	-	-	-	74	84
COC(=O)c1cccc(Nc2nc(-c3cccnc3)nc3ccccc23)c1	-8.43	-	-	-	-	42.0	-
Cc1ccccc1Cn1cc(NC(=O)c2nc3ncccn3n2)cn1	-	-	-	-	-	.	.
CCOC(=O)c1cc2c(ccn2C)n1Cc1cc(C)ccc1C	-8	-	-	-	-	85.0	30.3
CC1(C)Cc2c(cnn2-c2ccccc2)C(=O)/C1=N\NC(=O)c1ccccc1O	-	-	-	-	-	.	.
O=C(CC1NC(=O)NC1=O)Nc1ccc(Cl)cc1 (stereo not given)	-	-	-	-	-	.	.
CCN(c1ccccc1)P(=O)(Nc1ccccc1)Nc1ccccc1	-	-	-	-	-	.	.
Cc1cccc(N2CCN(C(=O)COc3cc(=O)n(C)c4ccccc34)CC2)c1C	-	-	-	-	-	.	.
CCN1CCN(c2cc(SC(C)C)nc(-c3ccc(OC)cc3)n2)CC1	-	-	.	.	.	.	.
COc1ccc(C(=O)N=c2sc3c(C)ccc(OC)c3n2C)cc1OC	-7.7	-	-	-	-	86	50
Cc1ccccc1-c1nn2c(-c3ccccc3)nnc2s1	-7.7	-	-	-	-	-	-
CC1CN(/C=C/C=O)C(C)CC1OC(=O)c1ccccc1 (stereo not given)	-	-	-	-	-	.	.
O=C1N/C(=N/N=C/c2ccccc2)SC1(c1ccccc1)c1ccccc1	-	-	-	-	-	.	.
SMILES	RGS4 act	RGS4 block	MrgX1 agonist	MrgX1 PAM	MrgX1 antag	RGS4 activ val	RGS4 act ctr
CCOc1cnc(-c2c(-c3c(Cl)cccc3Cl)noc2C)o1	-8.54	-	-	-	-	90.0	61.3
COc1ccc(NC(=O)Nc2cccc(C(F)(F)F)c2)cn1	-	-	-	-	-	.	.
COc1cccc(-c2nc3c(c(SCC(=O)N4CCOCC4)n2)Cc2c(CO)cnc(C)c2O3)c1	-8.1	-	-	-	-	40	84
CC(=O)/C(=N/Nc1ccc([N+](=O)[O-])cc1)N1CCCc2ccccc21	-	-	-	-	-	.	.
CC1=CC(C)(C)N(C(=O)CCl)c2cc(C)ccc21	-	-	-	-	-	.	.
COC(=O)c1ccccc1NC(=O)c1cn(-c2ccc(C)c(C)c2)c(=O)c2ccccc12	-11	-	-	-	-	76	84
CCC(CC)C(=O)Nc1cccc(C(=O)N2CCOCC2)c1	-10.2	-	-	-	-	-	-
COc1ccc2c(c1)C=C([C@@H]1C[C@H]3CN(c4ccccc4)C(=O)[C@]34CCCN14)CO2	-10	-	-	-	-	70	84
Cc1ncc(CO)c(/C=N/NC(=O)c2cc(Br)ccc2O)c1O	-	-	-	-	-	.	.
Cc1ccc(S(=O)(=O)/N=c2\sccn2C)cc1	-	-	-	-	-	.	.
Cc1ccc(S(=O)(=O)n2c(CN3CCCC(C)C3)nc3ccccc32)cc1 (stereo not given)	-10	-	-	-	-	60	84
O=[N+]([O-])c1cc(/C=N\Nc2nccs2)ccc1O	-	-	.	.	.	.	.
Cc1cccc(-c2n[nH]c(=S)n2Cc2ccccc2)c1	-8	-	-	-	-	-	-
CN(C)C/C=C/C(O)(c1ccccc1)c1ccccc1	-9.34	-	-	-	-	93.0	74.8
FC(F)(F)c1cccc(NCc2n[nH]c(=S)n2C2CCCCC2)c1	-8.4	-	-	-	-	85	52
CC1(C)CC(=O)C2=C(C1)OC(N)=C(C#N)C2c1ccccc1[N+](=O)[O-] (stereo not given)	-11	-	-	-	-	-	-
Cc1cc2ncn(C(=O)c3c(-c4ccccc4Cl)noc3C)c2cc1C	-11	-	-	-	-	94	79
Cc1ncc(CO)c2c1Oc1nc(-c3ccccc3)nc(SCC(=O)N3CCCCC3)c1C2	-7.8	-	-	-	-	76	40
Cc1ccc(N(CC(=O)NCCSc2ccccn2)S(C)(=O)=O)cc1	-	-	-	-	-	.	.
O=C(Nc1ccccc1N1CCN(C(=O)c2ccccc2)CC1)c1ccc(Br)o1	-7.8	-	-	-	-	48	-
CCCCCOC(=O)Cn1c(=O)oc2ccccc21	-	-	-	-	-	.	.
CC(=O)c1cn(CCOc2ccc(F)cc2)c2ccccc12	-	-	-	-	-	.	.
Cc1ccccc1OCC(=O)NC(=S)Nc1ccccc1N1CCN(S(C)(=O)=O)CC1	-9.1	-	-	-	-	62	-
